Test results as given in ChEMBL document CHEMBL1629474, “Massive screening yields novel and selective Trypanosoma cruzi triosephosphate isomerase dimer-interface-irreversible inhibitors with anti-trypanosomal activity” (Eur J Med Chem, 2010).
The source made the active and inactive calls. No rule for the calls is given here.

Columns and labels:
Trypanosoma cruzi [1] = experiment: Antiparasitic activity against Trypanosoma cruzi CLB epimastigotes assessed as growth inhibition at 25 uM after 5 days; type: functional; conditions: 120 h, read-out: GI
How it was run: (§1)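 Late-log epimastigotes were grown axenically at 28 °C in BHI-tryptose with 5% fetal calf serum and seeded at 2×10^6/mL in medium containing compound (DMSO stock; final DMSO ≤1%, 1% DMSO control). Growth was read as A590 at day 0 and day 5. Inhibition = {1 − [(Ap − A0p)/(Ac − A0c)]} × 100. Means of two experiments.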

[2] = Selectivity for Trypanosoma cruzi triosephosphate isomerase over human triosephosphate isomerase
[3] = biological target: Triosephosphate isomerase, glycosomal (Trypanosoma cruzi) (UniProt P52270); experiment: Inhibition of Trypanosoma cruzi triosephosphate isomerase at 100 uM after 2 hrs
How it was run: (§2)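 Recombinant E. coli-expressed enzyme, dialyzed into 100 mM triethanolamine/10 mM EDTA pH 7.4, was incubated with compound (DMSO stock) in 100 mM triethanolamine, 10 mM EDTA, pH 7.4, 10% DMSO at 36 °C for 2 h. An aliquot was then assayed for activity (glyceraldehyde 3-phosphate to dihydroxyacetone phosphate, α-glycerol phosphate dehydrogenase-coupled) with 5 ng enzyme. Irreversible inhibition was scored as loss of activity; means of two experiments.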

Trypanosoma cruzi [4] = experiment: Antiparasitic activity against Trypanosoma cruzi T2 epimastigotes assessed as growth inhibition at 25 uM after 5 days; type: functional; how it was run: as §1
Trypanosoma cruzi [5] = experiment: Antiparasitic activity against Trypanosoma cruzi CLB epimastigotes assessed as growth inhibition; type: functional; conditions: read-out: ID50 (the source's name)
How it was run: (§3)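 Epimastigotes were cultured at 28 °C in BHI-tryptose plus 5% fetal calf serum and seeded at 2×10^6/mL with increasing compound concentrations (from DMSO stock; final DMSO ≤1%). Growth was followed as A590 against untreated controls. ID50 was the concentration halving absorbance relative to controls. Means of two experiments.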

[6] = biological target: Triosephosphate isomerase, glycosomal (Trypanosoma cruzi) (UniProt P52270); experiment: Inhibition of Trypanosoma cruzi triosephosphate isomerase at 400 uM after 2 hrs; how it was run: as §2
[7] = biological target: Triosephosphate isomerase, glycosomal (Trypanosoma cruzi, UniProt P52270); experiment: Inhibition of Trypanosoma cruzi triosephosphate isomerase after 2 hrs; how it was run: as §2
Trypanosoma cruzi [8] = experiment: Antiparasitic activity against Trypanosoma cruzi T2 epimastigotes assessed as growth inhibition; type: functional; conditions: read-out: ID50 (the source's name); how it was run: as §3
Trypanosoma cruzi [9] = experiment: Antiparasitic activity against Trypanosoma cruzi Y epimastigotes assessed as growth inhibition; type: functional; conditions: read-out: ID50 (the source's name); how it was run: as §3
Trypanosoma cruzi [10] = experiment: Antiparasitic activity against Trypanosoma cruzi Y epimastigotes assessed as growth inhibition at 25 uM after 5 days; type: functional; conditions: 120 h, read-out: GI; how it was run: as §1
[11] = biological target: Triosephosphate isomerase (Homo sapiens) (UniProt P60174); experiment: Inhibition of human triosephosphate isomerase at 100 uM after 2 hrs; how it was run: as §2
Sequence of Triosephosphate isomerase (Homo sapiens) (P60174 whole entry): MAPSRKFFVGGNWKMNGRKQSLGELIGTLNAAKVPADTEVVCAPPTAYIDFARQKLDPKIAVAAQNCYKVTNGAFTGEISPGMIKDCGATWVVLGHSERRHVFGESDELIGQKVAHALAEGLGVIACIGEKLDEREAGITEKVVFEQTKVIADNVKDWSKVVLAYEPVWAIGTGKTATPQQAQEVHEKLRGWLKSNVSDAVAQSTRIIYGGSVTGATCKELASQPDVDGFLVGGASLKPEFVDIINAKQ

Sequence of Triosephosphate isomerase, glycosomal (Trypanosoma cruzi) (P52270 whole entry): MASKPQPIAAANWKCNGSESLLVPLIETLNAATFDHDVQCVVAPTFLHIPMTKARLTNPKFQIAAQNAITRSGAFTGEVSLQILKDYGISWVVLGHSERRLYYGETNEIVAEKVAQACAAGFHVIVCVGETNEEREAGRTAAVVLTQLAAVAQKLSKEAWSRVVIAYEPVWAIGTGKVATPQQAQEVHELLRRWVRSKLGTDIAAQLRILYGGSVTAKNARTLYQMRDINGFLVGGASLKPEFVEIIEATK
Sequence of Triosephosphate isomerase, glycosomal (P52270 whole entry): as above

Ratio [2] | inhibition [3] [%] | IC50 (Trypanosoma cruzi [5]) [µM] | inhibition [6] [%] | IC50 [7] [µM] | IC50 (Trypanosoma cruzi [8]) [µM] | IC50 (Trypanosoma cruzi [9]) [µM] | inhibition [11] [%] | Compound | inhibition of growth at 25 µM (Trypanosoma cruzi [1]) [%] | Activity (Trypanosoma cruzi [4]) | inhibition of growth at 25 µM (Trypanosoma cruzi [4]; T2, 120 h, read-out: GI) [%] | inhibition of growth at 25 µM (Trypanosoma cruzi [10]) [%]
> 4 | 8 | 4.7 | 77 |  |  |  |  | O/N=C1C=CC(/C=C/c2ccccc2)=CC/1=N/O | 100 | Active |  | 
> 4 | 73 | 2 | 84 | 26 | 2.9 | 5.5 | 0 | [O-][n+]1c2ccc(O)cc2[n+]([O-])c2cc(Cl)c(Cl)cc21 | 100 |  | 100 | 100
> 4 | 25 | 5 | 73 |  |  |  |  | O/N=C1/C=CC(C=Cc2ccc(Cl)cc2)=C/C1=N/O | 100 | Active |  | 
